Values belong to the compound of their own block, whether it stands above or below them. Active and inactive are the calls of the source. No cut-off for these calls is given here.
Key:
HL-60 [1] = test: Induction of apoptosis in p53-deficient human HL60 cells assessed as DNA fragmentation at 50 uM after 6 hrs by agarose gel electrophoresis; type: functional, cell-based
How it was run: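 2 × 10⁶ HL-60 cells treated with derivatives at 50 µM for 6 h, then scored for an apoptotic DNA ladder of 180–200 bp fragments or multiples. The positive control is 4 µM camptothecin for 6 h.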

HL-60 [2] = test: Induction of necrosis in p53-deficient human HL60 cells at 50 uM after 6 hrs by FITC-conjugated annexinV/PI-based flow cytometric analysis; type: functional, cell-based
How it was run: (§1)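 HL-60 cells incubated with each analog at 50 µM for 6 h, stained with annexin V-FITC/propidium iodide and analysed by flow cytometry. Lower right quadrant is apoptotic, upper right post-apoptotic, upper left necrotic. Three experiments, with representative dot plots shown.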

COLO 205 = test: Anticancer activity against human COLO205 cells assessed as growth inhibition at 50 uM after 48 hrs by SRB assay; type: functional; conditions: COLO 205, 48 h, read-out: GI
How it was run: (§2)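 Cells exposed to test compounds at 50 µM for 48 h. Read-out is percent growth inhibition, with SEM given. 5-Fluorouracil and adriamycin serve as reference agents.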

PC-3 = test: Anticancer activity against human PC3 cells assessed as growth inhibition at 50 uM after 48 hrs by SRB assay; type: functional; conditions: PC-3, 48 h, read-out: GI; how it was run: as §2
HL-60 [3] = test: Induction of autophagy in p53-deficient human HL60 cells at 50 uM after 6 hrs by acridine orange staining; type: functional, cell-based
How it was run: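 Autophagy scored by flow cytometry of HL-60 cells stained with acridine orange after 6 h exposure.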

HL-60 [4] = test: Induction of apoptosis in p53-deficient human HL60 cells assessed as post-apoptotic cells at 50 uM after 6 hrs by FITC-conjugated annexinV/PI-based flow cytometric analysis (reference value: 1 %); type: functional; how it was run: as §1
SW-620 = test: Anticancer activity against human SW620 cells assessed as growth inhibition at 50 uM after 48 hrs by SRB assay; type: functional; conditions: SW-620, 48 h, read-out: GI; how it was run: as §2
HL-60 [5] = test: Induction of apoptosis in p53-deficient human HL60 cells assessed as apoptotic cells at 50 uM after 6 hrs by FITC-conjugated annexinV/PI-based flow cytometric analysis (reference value: 5 %); type: functional; how it was run: as §1
HEp-2 = test: Anticancer activity against human Hep2 cells assessed as growth inhibition at 50 uM after 48 hrs by SRB assay; type: functional; conditions: HEp-2, 48 h, read-out: GI; how it was run: as §2
HT-29 = test: Anticancer activity against human HT-29 cells assessed as growth inhibition at 50 uM after 48 hrs by SRB assay; type: functional; conditions: HT-29, 48 h, read-out: GI; how it was run: as §2
DU-145 = test: Anticancer activity against human DU145 cells assessed as growth inhibition at 50 uM after 48 hrs by SRB assay; type: functional; conditions: DU-145, 48 h, read-out: GI; how it was run: as §2
HL-60 [6] = test: Anticancer activity against human HL60 cells after 48 hrs by MTT assay; type: functional, cell-based; conditions: HL-60, 48 h
How it was run: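 Cell proliferation measured by MTT. Cells are incubated with each analog for 48 h at the indicated concentrations, then MTT reduction is read as an index of viability. OD of the untreated control is taken as 100% viability, and IC50 is derived from this.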

SMILES: CC[C@@]1(O)C(=O)OCc2c1cc1n(c2=O)Cc2cc3ccccc3nc2-1 [CAMPTOTHECIN]
Activity (HL-60 [4]): 7% | Activity (HL-60 [5]): 18%

SMILES: CCC(=O)O[C@@H]1CC[C@@]2(C)[C@@H](CC[C@]3(C)[C@@H]2C(=O)C=C2[C@@H]4[C@@H](C)[C@H](C)CC[C@]4(C)CC[C@]23C)[C@@]1(C)C(=O)O
Activity (HL-60 [1]): Active | Activity (HL-60 [2]): inactive | inhibition of growth at 50 µM (COLO 205): 87% | inhibition of growth at 50 µM (PC-3): 64% | Activity (HL-60 [3]): inactive | Activity (HL-60 [4]): 17% | inhibition of growth at 50 µM (SW-620): 85% | Activity (HL-60 [5]): 21% | inhibition of growth at 50 µM (HEp-2): 69% | inhibition of growth at 50 µM (HT-29): 89% | inhibition of growth at 50 µM (DU-145): 25% | IC50 (HL-60 [6]): 16 µM

SMILES: CC(=O)O[C@H]1CC[C@@]2(C)[C@@H](CC[C@]3(C)[C@@H]2C(=O)C=C2[C@@H]4[C@@H](C)[C@H](C)CC[C@]4(C)CC[C@]23C)[C@@]1(C)C(=O)O
inhibition of growth at 50 µM (COLO 205): 54% | inhibition of growth at 50 µM (PC-3): 62% | inhibition of growth at 50 µM (SW-620): 44% | inhibition of growth at 50 µM (HEp-2): 47% | inhibition of growth at 50 µM (HT-29): 44% | inhibition of growth at 50 µM (DU-145): 83%

Continued, in another order:

IC50 (HL-60 [6]): 13 µM
SMILES: CCC(=O)O[C@@H]1CC[C@@]2(C)[C@@H](CC[C@]3(C)[C@@H]2CC=C2[C@@H]4[C@@H](C)[C@H](C)CC[C@]4(C)CC[C@]23C)[C@@]1(C)C(=O)O
Activity (HL-60 [1]): Active | Activity (HL-60 [2]): inactive | inhibition of growth at 50 µM (COLO 205): 84% | inhibition of growth at 50 µM (PC-3): 93% | Activity (HL-60 [3]): inactive | Activity (HL-60 [4]): 24% | inhibition of growth at 50 µM (SW-620): 94% | Activity (HL-60 [5]): 23% | inhibition of growth at 50 µM (HEp-2): 86% | inhibition of growth at 50 µM (HT-29): 93% | inhibition of growth at 50 µM (DU-145): 91%

IC50 (HL-60 [6]): 12 µM
SMILES: CCC(=O)O[C@H]1CC[C@@]2(C)[C@@H](CC[C@]3(C)[C@@H]2CC=C2[C@@H]4[C@@H](C)[C@H](C)CC[C@]4(C)CC[C@]23C)[C@@]1(C)C(=O)O
Activity (HL-60 [1]): Active | Activity (HL-60 [2]): inactive | inhibition of growth at 50 µM (COLO 205): 86% | inhibition of growth at 50 µM (PC-3): 95% | Activity (HL-60 [3]): inactive | Activity (HL-60 [4]): 20% | inhibition of growth at 50 µM (SW-620): 89% | Activity (HL-60 [5]): 18% | inhibition of growth at 50 µM (HEp-2): 87% | inhibition of growth at 50 µM (HT-29): 92% | inhibition of growth at 50 µM (DU-145): 88%

IC50 (HL-60 [6]): 14 µM
SMILES: CCCC(=O)O[C@@H]1CC[C@@]2(C)[C@@H](CC[C@]3(C)[C@@H]2CC=C2[C@@H]4[C@@H](C)[C@H](C)CC[C@]4(C)CC[C@]23C)[C@@]1(C)C(=O)O
Activity (HL-60 [1]): Active | Activity (HL-60 [2]): inactive | inhibition of growth at 50 µM (COLO 205): 88% | inhibition of growth at 50 µM (PC-3): 77% | Activity (HL-60 [3]): inactive | Activity (HL-60 [4]): 13% | inhibition of growth at 50 µM (SW-620): 93% | Activity (HL-60 [5]): 31% | inhibition of growth at 50 µM (HEp-2): 94% | inhibition of growth at 50 µM (HT-29): 95% | inhibition of growth at 50 µM (DU-145): 89%

IC50 (HL-60 [6]): 15 µM
SMILES: C[C@H]1[C@H](C)CC[C@]2(C)CC[C@]3(C)C(=CC[C@@H]4[C@@]5(C)CC[C@@H](O)[C@](C)(C(=O)O)[C@@H]5CC[C@]43C)[C@H]12 [BOSWELLIC ACID]
Activity (HL-60 [2]): inactive | inhibition of growth at 50 µM (COLO 205): 85% | inhibition of growth at 50 µM (PC-3): 100% | Activity (HL-60 [3]): inactive | Activity (HL-60 [4]): 34% | inhibition of growth at 50 µM (SW-620): 64% | Activity (HL-60 [5]): 20% | inhibition of growth at 50 µM (HEp-2): 43% | inhibition of growth at 50 µM (HT-29): 66% | inhibition of growth at 50 µM (DU-145): 92%
